Data as given in ChEMBL document CHEMBL1137637, “Quinuclidine derivatives as potential antiparasitics” (Antimicrob Agents Chemother, 2007).
In brackets after ≈: the same amount, converted by molar mass.

Experiments:
Leishmania amazonensis [1] = assay: Inhibition of sterol biosynthesis in Leishmania mexicana amazonensis promastigotes assessed as reduction in exogenous cholesterol level at 3 uM after 96 hrs by gas-liquid chromatography; format: functional; design: scale not given: the % may be the effect or the level left
Outline: (§1)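 L. mexicana promastigotes exposed to compound for 96 h. Total lipids extracted and neutral sterols separated from polar lipids by silicic acid column chromatography. Sterols analysed by TLC and by quantitative capillary gas-liquid chromatography with mass spectrometry. Composition expressed as mass % of free sterols, compared with untreated control.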

L6 = assay: Cytotoxicity against rat L6 cells after 72 hrs by resazurin assay; format: cell-based; details: L6, 72 h
Outline: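 L-6 cells seeded at 4 × 10⁴ cells/ml in RPMI 1640 with 10% FBS and 2 mM L-glutamine. After 24 h, medium replaced with serial drug dilution and incubated for 72 h at 37°C in 5% CO2. Resazurin added for 2–4 h, fluorescence read at ex 536/em 588 nm. IC50 from sigmoidal curve. Duplicate, with an independent repeat for actives.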

Leishmania amazonensis [2] = assay: Inhibition of sterol biosynthesis in Leishmania mexicana amazonensis promastigotes assessed as reduction in endogenous episterol level at 3 uM after 96 hrs by gas-liquid chromatography; format: functional; design: scale not given: the % may be the effect or the level left; outline: as §1
Leishmania donovani = assay: Antileishmanial activity against Leishmania donovani MHOM/ET/67/L82 axenic amastigotes after 72 hrs by resazurin assay; format: functional, organism-based; details: MHOM/ET/67/L82, 72 h
Outline: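 L. donovani MHOM/ET/67/L82 amastigotes grown axenically at 37°C in synthetic minimal medium at pH 5.4 with 10% heat-inactivated FBS under 5% CO2. 1 × 10⁵ amastigotes per well with seven threefold dilutions, 30 to 0.041 μg/ml. After 72 h, resazurin added for 2–4 h more. Fluorescence read at ex 536/em 588 nm. IC50 taken from sigmoidal curve. Run in duplicate, with an independent repeat for actives.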

[3] = test system: Trypanosoma brucei rhodesiense; assay: Trypanocidal activity against Trypanosoma brucei rhodesiense STIB 900 bloodstream form after 72 hrs by resazurin assay; format: functional, organism-based; details: STIB 900, 72 h
Outline: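 T. b. rhodesiense STIB 900 bloodstream forms in MEM with 2-mercaptoethanol and 15% heat-inactivated horse serum, with serial drug dilutions. Incubated 72 h at 37°C in 5% CO2. Resazurin added for 2–4 h more, fluorescence read at ex 536/em 588 nm. IC50 from sigmoidal curve. Duplicate, with an independent repeat for actives.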

Leishmania amazonensis [4] = assay: Inhibition of sterol biosynthesis in Leishmania mexicana amazonensis promastigotes assessed as reduction in exogenous cholesterol level at 1 uM after 96 hrs by gas-liquid chromatography; format: functional; design: scale not given: the % may be the effect or the level left; outline: as §1
[5] = molecular target: T1, Farnesyltransferase, putative (Leishmania major, UniProt Q4Q5W4); assay: Inhibition of Leishmania major recombinant squalene synthase expressed in Escherichia coli by liquid scintillation counter
T1 sequence (Q4Q5W4 whole entry): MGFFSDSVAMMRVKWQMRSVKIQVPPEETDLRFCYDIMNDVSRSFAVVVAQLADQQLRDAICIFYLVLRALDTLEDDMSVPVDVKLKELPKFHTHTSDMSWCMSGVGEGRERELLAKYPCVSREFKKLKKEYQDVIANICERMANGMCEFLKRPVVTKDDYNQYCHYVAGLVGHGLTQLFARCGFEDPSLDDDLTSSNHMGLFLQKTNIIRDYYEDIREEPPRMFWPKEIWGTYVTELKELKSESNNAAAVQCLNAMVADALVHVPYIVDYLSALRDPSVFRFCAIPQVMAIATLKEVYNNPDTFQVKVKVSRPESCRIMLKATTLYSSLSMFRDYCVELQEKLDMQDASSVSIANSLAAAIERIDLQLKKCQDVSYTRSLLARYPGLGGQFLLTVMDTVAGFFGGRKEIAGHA
Outline: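 Soluble E. coli extract expressing L. major SQS truncated by 16 N-terminal and 40 C-terminal residues. Buffer: 50 mM phosphate pH 7.4, 20 mM MgCl2, 5 mM CHAPS, 1% Tween 80, 10 mM DTT, BSA, 0.25 mM NADPH, and a glucose-6-phosphate/G6PDH regenerating system. Substrate 0.5 μM radiolabelled farnesyl pyrophosphate. Squalene band counted by scintillation. IC50 from hyperbolic plot of five concentrations in duplicate, usually run twice.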

Leishmania amazonensis [6] = assay: Antileishmanial activity against Leishmania mexicana amazonensis promastigotes by trypan blue exclusion method; format: functional, organism-based
Outline: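 L. mexicana amazonensis promastigotes cultured in liver infusion-tryptose medium with lactalbumin and 10% FCS at 26°C, unagitated. Cultures started at 2 × 10⁶ cells/ml and drug added at 0.5–1 × 10⁷ cells/ml. Density counted by electronic particle counter and hemocytometer. Viability by trypan blue exclusion. Triplicate growth experiments.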

Leishmania amazonensis [7] = assay: Inhibition of sterol biosynthesis in Leishmania mexicana amazonensis promastigotes assessed as reduction in endogenous episterol level at 1 uM after 96 hrs by gas-liquid chromatography; format: functional; design: scale not given: the % may be the effect or the level left; outline: as §1
Leishmania amazonensis [8] = assay: Inhibition of sterol biosynthesis in Leishmania mexicana amazonensis promastigotes assessed as reduction in endogenous 5-dehydro episterol level at 1 uM after 96 hrs by gas-liquid chromatography; format: functional; design: scale not given: the % may be the effect or the level left; outline: as §1
Plasmodium falciparum = assay: Antiplasmodial activity after 48 hrs against chloroquine and pyrimethamine-resistant Plasmodium falciparum K1 in human erythrocytes by [3H]hypoxanthine uptake; format: functional, organism-based
Outline: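 P. falciparum K1 in human red cells in RPMI 1640 with 5% Albumax, exposed to serial drug dilutions. Incubated 48 h at 37°C under reduced oxygen, then 0.5 μCi [³H]hypoxanthine per well for 24 h more. Cells harvested onto glass-fibre filters and counted by scintillation. Result expressed as % of untreated control, with IC50 from sigmoidal curve. Duplicate, plus an independent repeat for actives.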

Leishmania amazonensis [9] = assay: Inhibition of sterol biosynthesis in Leishmania mexicana amazonensis promastigotes assessed as reduction in endogenous 5-dehydro episterol level at 3 uM after 96 hrs by gas-liquid chromatography; format: functional; design: scale not given: the % may be the effect or the level left; outline: as §1
Trypanosoma cruzi = assay: Antitrypanosomal activity against trypomastigotes of Trypanosoma cruzi Tulahuen C2C4 containing lacZ gene in rat L6 cells after 4 days by chlorophenol red-beta-D-galactopyranoside/Nonidet assay; format: functional, organism-based; details: Tulahuen C2C4, L6, 96 h
Outline: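 L-6 rat myoblasts seeded at 2,000 cells/well in RPMI 1640 with 10% FBS and 2 mM L-glutamine. After 24 h, 5,000 T. cruzi Tulahuen C2C4 lacZ trypomastigotes added with serial drug dilution. Incubated at 37°C in 5% CO2 for 4 days. CPRG/Nonidet substrate added and colour read at 540 nm after 2–4 h. IC50 from sigmoidal curve. Duplicate determinations.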

Leishmania amazonensis [10] = assay: Inhibition of sterol biosynthesis in Leishmania mexicana amazonensis promastigotes assessed as reduction in endogenous cholesta-5,7,24-trien-3beta-ol level at 10 uM after 96 hrs by gas-liquid chromatography; format: functional; design: scale not given: the % may be the effect or the level left; outline: as §1
Leishmania amazonensis [11] = assay: Inhibition of sterol biosynthesis in Leishmania mexicana amazonensis promastigotes assessed as reduction in endogenous cholesta-7,24-dien-3beta-ol level at 10 uM after 96 hrs by gas-liquid chromatography; format: functional; design: scale not given: the % may be the effect or the level left; outline: as §1
Leishmania amazonensis [12] = assay: Inhibition of sterol biosynthesis in Leishmania mexicana amazonensis promastigotes assessed as reduction in exogenous cholesterol level at 10 uM after 96 hrs by gas-liquid chromatography; format: functional; design: scale not given: the % may be the effect or the level left; outline: as §1
Leishmania amazonensis [13] = assay: Inhibition of sterol biosynthesis in Leishmania mexicana amazonensis promastigotes assessed as reduction in endogenous 5-dehydro episterol level at 10 uM after 96 hrs by gas-liquid chromatography; format: functional; design: scale not given: the % may be the effect or the level left; outline: as §1
Leishmania amazonensis [14] = assay: Inhibition of sterol biosynthesis in Leishmania mexicana amazonensis promastigotes assessed as reduction in endogenous episterol level at 10 uM after 96 hrs by gas-liquid chromatography; format: functional; design: scale not given: the % may be the effect or the level left; outline: as §1

SMILES | Activity (Leishmania amazonensis [1]) [%] | IC50 (L6) [µM] | Activity (Leishmania amazonensis [2]) [%] | IC50 (Leishmania donovani) [µM] | IC50 [3] [µM] | Activity (Leishmania amazonensis [4]) [%] | IC50 [5] [µM] | MIC (Leishmania amazonensis [6]) [µM] | Activity (Leishmania amazonensis [7]) [%] | Activity (Leishmania amazonensis [8]) [%] | IC50 (Plasmodium falciparum) [µM] | Activity (Leishmania amazonensis [9]) [%] | IC50 (Trypanosoma cruzi) [µM] | Activity (Leishmania amazonensis [10]) [%] | Activity (Leishmania amazonensis [11]) [%] | Activity (Leishmania amazonensis [12]) [%] | Activity (Leishmania amazonensis [13]) [%] | Activity (Leishmania amazonensis [14]) [%] | IC50 (Leishmania amazonensis [6]) [µM]
CCOC(=O)c1ccc(C2=CN3CCC2CC3)cc1 | 73.4 | 265 | 13.2 | 1 | 35.1 | 52.2 | 0.18 | 1 (≈ 0.257 µg/mL) | 11.5 | 36.3 | 11.6 | 13.4 | 16 | – | – | – | – | – | –
C1=C(c2cc3ccccc3s2)C2CCN1CC2 | 62.3 | 146 | 22.2 | 1.2 | 5.6 | 47.9 | > 1 | 10 (≈ 2.41 µg/mL) | 24.5 | 28.6 | 12 | 15.5 | 64.2 | – | – | – | – | – | –
OC[C@@H]1CC2CCN1C[C@@H]2C#Cc1ccccc1 (some centres undefined) | – | 74.5 | – | > 124 | 12.8 | – | > 1 | > 10 | – | – | 3.3 | – | 8.2 | 2 | 3.9 | 17.9 | 63 | 13.2 | –
CCOC(=O)c1ccc(C#CC2(O)CN3CCC2CC3)cc1 (centres undefined) | 35.9 | 171 | 9.5 | 28.7 | 3.3 | – | 4.25 | 10 (≈ 2.99 µg/mL) | – | – | 4 | 54.6 | 5.6 | >99 | – | – | – | – | –
CCOC(=O)Cc1ccc(C#C[C@H]2CN3CCC2C[C@@H]3CO)cc1 (some centres undefined) | – | 156 | – | 14.6 | 32.3 | – | > 1 | > 10 | – | – | 5.2 | – | 22.9 | 3.6 | 3.3 | 14.6 | 73.4 | 8.4 | –
OC[C@H]1CC2CCN1C[C@@H]2C#Cc1ccccc1 (some centres undefined) | – | 166 | – | > 124 | 14.5 | – | > 1 | 10 (≈ 2.41 µg/mL) | – | – | 6.5 | – | 25.6 | 2.8 | 2.7 | 13.1 | 69.6 | 11.8 | –
CCOC(=O)Cc1ccc(C#C[C@H]2CN3CCC2C[C@H]3CO)cc1 (some centres undefined) | – | 155 | – | > 92 | 64.7 | – | > 1 | – | – | – | 5 | – | 50 | 10.7 | 11.8 | 25.2 | 41.5 | 10.8 | > 10
OC[C@@H]1CC2CCN1C[C@@H]2C#Cc1cnc2ccccc2c1 (some centres undefined) | – | 169 | – | 80 | 7.1 | – | > 1 | > 10 | – | – | 1.7 | – | 19.1 | 5.9 | 12.3 | 27.5 | 40.6 | 13.7 | –
OC1(C#Cc2ccc(OCc3ccccc3)cc2)CN2CCC1CC2 (centres undefined) | >99 | 45 | – | 3.2 | 1.9 | 74.6 | – | 1 (≈ 0.333 µg/mL) | 8.4 | 17 | 1.9 | – | 9.6 | – | – | – | – | – | –
CCOC(=O)c1ccc(C#C[C@H]2CN3CCC2C[C@H]3CO)cc1 (some centres undefined) | – | 37.6 | – | 10.2 | 1.7 | – | > 1 | > 10 | – | – | 0.6 | – | 19.4 | 23.6 | 3.3 | 18.7 | 50.3 | 4.1 | –
CC(C)OC(=O)c1ccc(C2=CN3CCC2CC3)cc1 | 74.5 | 152 | 25.5 | 1.1 | 7.2 | 44.4 | > 1 | 3 (≈ 0.814 µg/mL) | 12.8 | 42.8 | 14 | – | 23 | – | – | – | – | – | –
CCCCCCOc1ccc(C#CC2(O)CN3CCC2CC3)cc1 (centres undefined) | >99 | 15.9 | – | 4.7 | 0.5 | 20.4 | – | 1 (≈ 0.327 µg/mL) | 14.6 | 65 | 0.7 | – | 5.6 | – | – | – | – | – | –
Cc1cc(C)cc(C#CC2(O)CN3CCC2CC3)c1 (centres undefined) | 19.6 | 175 | 12 | 12.6 | 9.2 | – | > 1 | 10 (≈ 2.55 µg/mL) | – | – | 4.3 | 68.4 | 18.9 | – | – | 48.2 | 39.9 | 11.9 | –
COc1ccc(COc2ccc(C#CC3(O)CN4CCC3CC4)cc2)cc1OC (centres undefined) | 15.6 | 78.7 | 14.6 | 4.6 | 3.4 | – | – | 1 (≈ 0.393 µg/mL) | – | – | 2 | 69.8 | 13.4 | – | – | 44.6 | 38.8 | 16.6 | –
C1=C(c2ccc3ccccc3c2)C2CCN1CC2 | 35.9 | 101 | 28.9 | 12.3 | 24.2 | – | > 1 | 3 (≈ 0.706 µg/mL) | – | – | 11 | 35.2 | 34.1 | – | – | 33.8 | 52 | 14.2 | –
